Assay results as given in ChEMBL document CHEMBL4706654, “Novel cyanothiouracil and cyanothiocytosine derivatives as concentration-dependent selective inhibitors of U87MG glioblastomas: Adenosine receptor binding and potent PDE4 inhibition” (Eur J Med Chem, 2021).

Columns and labels:
U-87 MG [1] = assay: Antiproliferative activity against human U-87 MG cells assessed as cell viability at 10 uM measured after 24 to 48 hrs by MTT assay relative to control; format: functional, U-87MG ATCC; conditions: time 24-48 hrs, read-out: Activity
Outline: (§1)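 Cells seeded per well 24 h before treatment: HEK293 at 5.10^4, MCF7 at 4.10^4, U87MG at 10^5. Compounds were dissolved in DMSO (less than 1%) and diluted in DMEM, then incubated 24 and 48 h. Cells were washed with D-PBS and given MTT (from a 5 mg/mL stock) for 4 h, dissolved in DMSO, read at 540 nm. % viability = sample/control absorbance ×100. At least three independent experiments.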

U-87 MG [2] = assay: Antiproliferative activity against human U-87 MG cells assessed as cell viability at 50 uM measured after 24 to 48 hrs by MTT assay relative to control; format: functional, U-87MG ATCC; conditions: time 24-48 hrs, read-out: Activity; outline: as §1
[3] = biological target: 3',5'-cyclic-AMP phosphodiesterase 4B (Homo sapiens, UniProt Q07343); assay: Inhibition of recombinant human PDE4B using […] as substrate measured after 90 mins by colorimetric assay
Outline: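 Recombinant human PDE4 was incubated with 0.5 μM 5′-cGMP plus 5′-nucleotidase for 90 min at 30°C. The reaction was stopped with termination buffer for 20 min at room temperature, and released phosphate was read at OD 620 nm. IC50 was determined from 6 inhibitor concentrations. Compound stocks were in DMSO (less than 1%), with at least triplicate runs, mean ± SD.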

U-87 MG [4] = assay: Antiproliferative activity against human U-87 MG cells assessed as cell viability at 100 uM measured after 24 to 48 hrs by MTT assay relative to control; format: functional, U-87MG ATCC; conditions: time 24-48 hrs, read-out: Activity; outline: as §1
U-87 MG [5] = assay: Antiproliferative activity against human U-87 MG cells assessed as cell viability at 5 uM measured after 24 to 48 hrs by MTT assay relative to control; format: functional, U-87MG ATCC; conditions: time 24-48 hrs, read-out: Activity; outline: as §1
MCF7 = assay: Antiproliferative activity against human MCF7 cells assessed as reduction in cell viability measured after 24 to 48 hrs by MTT assay; format: functional, cell-based; outline: as §1
[6] = biological target: Adenosine receptor A2a (Homo sapiens) (UniProt P29274); assay: Displacement of [3H]ZM241385 from recombinant human A2A adenosine receptor expressed in HEK293 cell membranes at 1 uM measured after 60 mins by liquid scintillation counting method relative to control; conditions: Membrane
Outline: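 HEK293 membranes expressing hA2A (20 μg/tube) were incubated with 15 nM [3H]ZM241385 and 1 μM test compound for 60 min at 25°C in 50 mM Tris-HCl, pH 7.4, 10 mM MgCl2. The reaction was stopped by GF/B filtration, followed by scintillation counting. Read-out was percent inhibition of specific binding.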

U-87 MG [7] = assay: Antiproliferative activity against human U-87 MG cells assessed as reduction in cell viability measured after 24 to 48 hrs by MTT assay; format: functional, cell-based, U-87MG ATCC; outline: as §1
HEK293 [8] = assay: (§2) Cytotoxicity against HEK293 cells assessed as cell viability at 100 uM measured after 24 to 48 hrs by MTT assay relative to control; format: cell-based; conditions: human, hek293, 100 µM, time 24-48 hrs; outline: as §1
[9] = biological target: T1, Adenosine receptor A1 (Homo sapiens) (UniProt P30542); assay: Displacement of [3H]DPCPX from recombinant human A1 adenosine receptor expressed in CHO cell membranes at 1 uM measured after 60 mins by liquid scintillation counting method relative to control; conditions: Membrane
T1 sequence (whole entry): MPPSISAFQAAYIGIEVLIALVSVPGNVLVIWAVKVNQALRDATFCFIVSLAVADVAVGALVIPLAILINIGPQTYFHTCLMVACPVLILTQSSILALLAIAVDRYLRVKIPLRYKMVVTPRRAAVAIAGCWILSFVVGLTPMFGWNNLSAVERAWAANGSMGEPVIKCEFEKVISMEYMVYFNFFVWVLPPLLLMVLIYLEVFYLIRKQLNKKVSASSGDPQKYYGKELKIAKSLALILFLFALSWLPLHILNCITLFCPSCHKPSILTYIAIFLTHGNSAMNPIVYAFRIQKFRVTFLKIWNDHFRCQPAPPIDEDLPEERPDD
Outline: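 Membranes from CHO cells expressing recombinant hA1 (40 μg/tube) were incubated with 2 nM [3H]DPCPX and test compound at 1 μM in 50 mM Tris-HCl (pH 7.4, 10 mM MgCl2) for 60 min at 25°C. Bound radioligand was separated by GF/B filtration and counted by liquid scintillation. Results are given as percent inhibition of specific binding.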

[10] = as §2; format: cell-based; conditions: human, HEK293 cells, time 24-48 hrs, read-out: Activity; outline: as §1
[11] = biological target: T2, Adenosine receptor A2b (Homo sapiens) (UniProt P29275); assay: Displacement of [3H]ZM241385 from A2B adenosine receptor (unknown origin) at 10 uM measured after 60 mins by liquid scintillation counting method relative to control
T2 sequence (whole entry): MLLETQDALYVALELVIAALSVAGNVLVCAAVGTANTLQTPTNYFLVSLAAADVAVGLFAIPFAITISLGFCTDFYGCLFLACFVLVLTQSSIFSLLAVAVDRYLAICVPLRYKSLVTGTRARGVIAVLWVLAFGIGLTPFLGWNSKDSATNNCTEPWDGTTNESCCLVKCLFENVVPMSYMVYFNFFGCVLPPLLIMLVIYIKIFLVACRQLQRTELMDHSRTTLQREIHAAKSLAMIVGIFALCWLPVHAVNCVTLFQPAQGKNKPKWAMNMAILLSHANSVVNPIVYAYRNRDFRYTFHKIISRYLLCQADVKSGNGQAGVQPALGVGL

[12] = biological target: T2, Adenosine receptor A2b (Homo sapiens); assay: Displacement of [3H]ZM241385 from A2B adenosine receptor (unknown origin) at 1 uM measured after 60 mins by liquid scintillation counting method relative to control
HEK293 [13] = assay: Cytotoxicity against HEK293 cells assessed as reduction in cell viability measured after 24 to 48 hrs by MTT assay; format: cell-based; conditions: Homo sapiens; outline: as §1

Chain of Adenosine receptor A2a (Homo sapiens) (P29274 whole entry): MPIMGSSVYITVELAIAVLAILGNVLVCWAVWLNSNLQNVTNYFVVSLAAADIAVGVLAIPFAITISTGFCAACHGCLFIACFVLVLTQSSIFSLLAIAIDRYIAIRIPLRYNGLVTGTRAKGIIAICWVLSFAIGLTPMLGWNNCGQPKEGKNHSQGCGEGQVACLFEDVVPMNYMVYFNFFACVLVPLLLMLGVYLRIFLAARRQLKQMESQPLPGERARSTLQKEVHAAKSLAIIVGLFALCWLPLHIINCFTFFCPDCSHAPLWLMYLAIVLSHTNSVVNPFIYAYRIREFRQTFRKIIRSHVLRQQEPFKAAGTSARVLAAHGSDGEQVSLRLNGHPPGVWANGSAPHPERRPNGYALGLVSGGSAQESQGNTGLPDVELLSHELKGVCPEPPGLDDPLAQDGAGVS
Chain of 3',5'-cyclic-AMP phosphodiesterase 4B (Q07343 whole entry): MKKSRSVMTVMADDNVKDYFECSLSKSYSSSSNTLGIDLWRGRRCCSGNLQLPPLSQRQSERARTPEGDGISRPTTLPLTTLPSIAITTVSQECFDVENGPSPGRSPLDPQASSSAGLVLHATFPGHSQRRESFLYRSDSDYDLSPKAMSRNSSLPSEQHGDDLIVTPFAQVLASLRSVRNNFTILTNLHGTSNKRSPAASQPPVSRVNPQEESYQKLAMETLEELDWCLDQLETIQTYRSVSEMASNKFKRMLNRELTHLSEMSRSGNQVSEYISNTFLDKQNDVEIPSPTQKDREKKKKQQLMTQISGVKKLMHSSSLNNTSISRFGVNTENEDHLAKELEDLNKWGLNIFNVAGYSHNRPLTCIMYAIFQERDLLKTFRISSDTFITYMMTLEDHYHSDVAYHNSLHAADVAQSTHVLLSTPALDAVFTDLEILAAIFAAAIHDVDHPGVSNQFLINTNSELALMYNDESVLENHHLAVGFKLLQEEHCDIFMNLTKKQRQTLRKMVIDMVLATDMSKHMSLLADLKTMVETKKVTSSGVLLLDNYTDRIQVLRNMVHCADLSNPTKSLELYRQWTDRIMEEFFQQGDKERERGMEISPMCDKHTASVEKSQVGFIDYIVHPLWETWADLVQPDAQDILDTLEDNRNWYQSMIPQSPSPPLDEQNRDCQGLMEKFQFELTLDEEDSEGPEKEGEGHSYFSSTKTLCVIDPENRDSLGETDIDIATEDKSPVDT

Row | SMILES | IC50 [3] | IC50 (MCF7) | inhibition [6] | IC50 (U-87 MG [7]) | inhibition [9] | inhibition [11] | inhibition [12] | viability at 10 µM (U-87 MG [1]) | viability at 50 µM (U-87 MG [2]) | viability at 100 µM (U-87 MG [4]) | viability at 5 µM (U-87 MG [5]) | Activity (HEK293 [8]) | viability at 100 µM [10] | IC50 (HEK293 [13])
1 | COc1ccc(-c2nc(SCC(=O)c3sc(-c4ccccc4)nc3C)nc(N)c2C#N)cc1 | 33.1 µM | 27.2 µM | 0.8% | 14 µM | -4.6% | – | – | 60.8% | 33.8% | 17.2% | 68.8% | – | > 50% | –
2 | Cc1nc(-c2ccc(Cl)cc2)sc1C(=O)CSc1nc(N)c(C#N)c(-c2ccccc2)n1 | 22.1 µM | 25.2 µM | -1.4% | 11.4 µM | 8.7% | – | – | 67.9% | 15.2% | 4.59% | 71.1% | – | > 50% | –
3 | COc1ccc(-c2nc(SCC(=O)c3sc(-c4ccccc4)nc3C)[nH]c(=O)c2C#N)cc1OC | > 100 µM | 63.7 µM | 12% | 15.3 µM | 10% | – | – | 69.8% | 21.4% | 6.48% | 80.8% | – | – | 91.8 µM
4 | Cc1nc(-c2ccc(Cl)cc2)sc1C(=O)CSc1nc(N)c(C#N)c(-c2ccc(Cl)cc2)n1 | 24.1 µM | 12.5 µM | 1.8% | 3.42 µM | -3.7% | – | – | 37.3% | 15.5% | 1.65% | 46.1% | – | – | 73 µM

These reach a lower IC50 [3]. Values come first.

Row | IC50 [3] | IC50 (MCF7) | inhibition [6] | IC50 (U-87 MG [7]) | inhibition [9] | inhibition [11] | inhibition [12] | SMILES | viability at 10 µM (U-87 MG [1]) | viability at 50 µM (U-87 MG [2]) | viability at 100 µM (U-87 MG [4]) | viability at 5 µM (U-87 MG [5]) | Activity (HEK293 [8]) | viability at 100 µM [10] | IC50 (HEK293 [13])
5 | 11.2 µM | 72.1 µM | -2.6% | 8.54 µM | -2.8% | – | – | COc1ccc(-c2nc(C)c(C(=O)CSc3nc(N)c(C#N)c(-c4ccccc4)n3)s2)cc1 | 57.8% | 16.5% | 5.25% | 61.8% | > 50% | – | –
6 | 3.15 µM | 24.3 µM | – | 1.56 µM | 9% | 49% | 18% | COc1ccc(-c2nc(C)c(C(=O)CSc3nc(N)c(C#N)c(-c4ccc(OC)cc4)n3)s2)cc1 | 28.7% | 13% | 0.26% | 35.6% | > 50% | – | –
7 | 0.97 µM | 11.2 µM | -7.1% | 4.54 µM | 1.1% | – | – | COc1ccc(-c2nc(C)c(C(=O)CSc3nc(N)c(C#N)c(-c4ccc(Cl)cc4)n3)s2)cc1 | 44% | 23.1% | 3.9% | 51.4% | – | – | 39.2 µM
